Test results reported in ChEMBL document CHEMBL5107994, “Biphenyl scaffold for the design of NMDA-receptor negative modulators: molecular modeling, synthesis, and biological activity” (RSC Med Chem, 2022).
The source made the active and inactive calls. The calls are words filed in the database; no cut-off is given here.

Assays:
Glutamate NMDA receptor [1] = experiment: Negative allosteric modulator activity at NMDA receptor in Wistar rat hippocampal CA1 neuronal membrane assessed as inhibition of NMDA and glycine induced current response by whole-cell patch clamp technique; format: cell membranes; details: hippocampal ca1 neurone
How it was run: (§1)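 Acutely vibrodissociated CA1 pyramidal neurons from 13–18-day male Wistar rats, whole-cell recorded at –80 mV at room temperature. 100 μM NMDA + 10 μM glycine activated the receptors. Steady-state current block was measured across concentrations and fitted with the Hill equation for the concentration-inhibition relationship. At least four experiments, mean ± SD.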

[2] = biological target: T1, Glutamate NMDA receptor (Rattus norvegicus) (UniProt P35439+Q00959+Q00960+Q00961+Q62645+Q8VHN2+Q9R1M7); experiment: Negative allosteric modulator activity at NMDA receptor in Wistar rat hippocampal CA1 neuronal membrane assessed as inhibition of NMDA and glycine induced current response at 30 uM by whole-cell patch clamp technique; format: cell membranes; details: Hippocampal CA1 neurone
How it was run: (§2)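 Male Wistar rats, 13–18 d old. CA1 pyramidal neurons isolated from hippocampal slices by vibrodissociation. Whole-cell patch clamp at room temperature, holding potential –80 mV, with 70–80% series-resistance compensation. Currents evoked by 100 μM NMDA plus 10 μM glycine. Percent block of the steady-state current measured at each compound concentration. Means ± SD from at least four experiments.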

Glutamate NMDA receptor [3] = experiment: Displacement of 3[H]ifenprodil from NMDA receptor in Wistar rat brain membrane incubated for 2 hrs by scintillation counting method; format: cell membranes
How it was run: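 Rat hippocampal membranes prepared in HEPES/Tris pH 7.6 buffers with repeated EDTA washes, stored in liquid nitrogen. Incubated with [3H]-ifenprodil (40 nM working-solution aliquot) for 2 h at room temperature. Nonspecific binding measured with 10 μM unlabeled ifenprodil. Test compounds over 10^-8 to 10^-3 M. Filtration on polyethyleneimine-soaked GF/B filters, then scintillation counting. Each concentration run in triplicate and averaged.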

[4] = biological target: T1, Glutamate NMDA receptor (Rattus norvegicus); experiment: Negative allosteric modulator activity at NMDA receptor in Wistar rat hippocampal CA1 neuronal membrane assessed as inhibition of NMDA and glycine induced current response by measuring maximum efficacy by whole-cell patch clamp technique; format: cell membranes; details: Hippocampal CA1 neurone, filed as negative allosteric modulator; how it was run: as §1
[5] = biological target: T1, Glutamate NMDA receptor (Rattus norvegicus); experiment: Negative allosteric modulator activity at NMDA receptor in Wistar rat hippocampal CA1 neuronal membrane assessed as inhibition of NMDA and glycine induced current response at 0.03 uM by whole-cell patch clamp technique; format: cell membranes; details: Hippocampal CA1 neurone; how it was run: as §2
[6] = biological target: T1, Glutamate NMDA receptor (Rattus norvegicus); experiment: Negative allosteric modulator activity at NMDA receptor in Wistar rat hippocampal CA1 neuronal membrane assessed as inhibition of NMDA and glycine induced current response at 0.3 uM by whole-cell patch clamp technique; format: cell membranes; details: Hippocampal CA1 neurone, filed as negative allosteric modulator; how it was run: as §2
[7] = biological target: T1, Glutamate NMDA receptor (Rattus norvegicus); experiment: Negative allosteric modulator activity at NMDA receptor in Wistar rat hippocampal CA1 neuronal membrane assessed as inhibition of NMDA and glycine induced current response at 3 uM by whole-cell patch clamp technique; format: cell membranes; details: Hippocampal CA1 neurone, filed as negative allosteric modulator; how it was run: as §2
Mus musculus = experiment: Antidepressant activity in ICR (CD-1) mouse assessed as decrease in immobility time at 160 mg/kg, po and measured after 1 hr by forced swim test; format: functional, organism-based
How it was run: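 Adult male ICR (CD-1) mice, 20–25 g, n=10 per group, dosed orally 1 h before a one-day forced swim test. Solutions were prepared on the day. Each mouse swam 5 min in a cylinder with at least 20 cm of water at 24–26°C, with fresh water per animal, and was videotaped. Total immobility (passive floating) was compared with an […] saline/5% DMSO group by Mann-Whitney U-test.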

Row | SMILES | IC50 (Glutamate NMDA receptor [1]) | IC50 (Glutamate NMDA receptor [3]) | Emax [4] | also measured
1 | CCNc1cccc(NCC(O)c2ccc(-c3ccccc3)cc2)c1 (configuration not stated) | > 30 µM | > 100 µM |  | inhibition [2]: 10%
2 | Oc1cccc(NCC(O)c2ccc(-c3ccccc3)cc2)c1 (configuration not stated) | 0.45 µM | 4.2 µM | 72% | 
3 | C[C@H]([C@@H](O)c1ccc(O)cc1)N1CCC(Cc2ccccc2)CC1 |  |  | 62% | 
4 | CS(=O)(=O)Nc1cccc(NCC(O)c2ccc(-c3ccccc3)cc2)c1 (configuration not stated) | 0.1 µM | 5.4 µM | 83% | inhibition [5]: 25%; inhibition [6]: 61%; inhibition [7]: 76%
5 | NC(COc1cccc(O)c1)c1ccc(-c2ccccc2)cc1 (configuration not stated) | 5 µM | 41 µM | 65% | 
6 | Oc1cccc(OCC(O)c2ccc(-c3ccccc3)cc2)c1 (configuration not stated) | 5 µM | 30 µM | 62% | 
7 | CNCCC(Oc1ccc(C(F)(F)F)cc1)c1ccccc1 (configuration not stated) |  |  |  | Activity (Mus musculus): Active
8 | CS(=O)(=O)Nc1cccc(NCC(O)c2ccc(-c3ccc(Br)cc3)cc2)c1 (configuration not stated) | 0.05 µM | 1 µM | 78% | 
9 | Oc1ccc(OCC(O)c2ccc(-c3ccccc3)cc2)cc1 (configuration not stated) | > 30 µM | > 100 µM |  | inhibition [2]: 36%
10 | OC(CNc1ccccc1)c1ccc(-c2ccccc2)cc1 (configuration not stated) | > 30 µM | > 100 µM |  | inhibition ([2]; filed as negative allosteric modulator): 42%
11 | OC(COc1ccccc1)c1ccc(-c2ccccc2)cc1 (configuration not stated) | > 30 µM | > 100 µM |  | inhibition [2]: 37%
